Results taken from ChEMBL document CHEMBL1148170, “Antiplatelet effects and vasorelaxing action of some constituents of Formosan plants” (1993).

What was measured:
Platelet [1] = assay: Inhibition of collagen-induced platelet aggregation in rabbit platelet-rich plasma at 100 ug/mL after 3 mins by turbidimetric method; format: functional, Oryctolagus cuniculus; design: scale not given: the % may be the effect or the level left
Method in brief: (§1)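 Preincubated with test agent or 0.5% DMSO (final, control) at 37° for 3 min, then ADP (20 μM), arachidonic acid (100 μM), collagen (10 μg/ml) or PAF (2 ng/ml) added. Stirred at 1200 rpm, turbidimetric aggregometry. Percent aggregation as mean ± SEM.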

Platelet [2] = assay: Inhibition of arachidonic acid-induced platelet aggregation in rabbit platelet-rich plasma at 100 ug/mL after 3 mins by turbidimetric method; format: functional, Oryctolagus cuniculus; design: scale not given: the % may be the effect or the level left; method in brief: as §1
Platelet [3] = assay: Inhibition of ADP-induced platelet aggregation in rabbit platelet-rich plasma at 100 ug/mL after 3 mins by turbidimetric method; format: functional, Oryctolagus cuniculus; design: scale not given: the % may be the effect or the level left
Method in brief: as §1, with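 “Washed rabbit platelets from EDTA-anticoagulated platelet-rich plasma, 4.5 × 10^8/ml in Tyrode's solution with 0.35% BSA. Preincubated” for “Preincubated”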

Platelet [4] = assay: Inhibition of platelet activity factor-induced platelet aggregation in rabbit platelet-rich plasma at 100 ug/mL after 3 mins by turbidimetric method; format: functional, Oryctolagus cuniculus; design: scale not given: the % may be the effect or the level left; method in brief: as §1
Aorta [5] = assay: Inhibition of norepinephrine-induced Wistar rat thoracic aorta tonic contraction at 100 ug/mL after 15 mins; format: functional
Method in brief: (§2)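 Wistar rat thoracic aorta rings, about 5 mm, in Krebs solution at 37° gassed with 95% O2/5% CO2, under 1 g tension, equilibrated 90 min. Preincubated 15 min with compound or 0.1% DMSO (control), then stimulated with high K+ (80 mM) plus Ca2+ (1.9 mM) or norepinephrine 3 μM (phasic and tonic phases). Expressed as % of control contraction, mean ± SE, n = 3.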

Aorta [6] = assay: Inhibition of norepinephrine-induced Wistar rat thoracic aorta phasic contraction at 100 ug/mL after 15 mins; format: functional; method in brief: as §2
Aorta [7] = assay: Inhibition of K(+)/Ca(2+)-induced Wistar rat thoracic aorta contraction at 100 ug/mL after 15 mins; format: functional; method in brief: as §2
Platelet [8] = assay: Inhibition of arachidonic acid-induced platelet aggregation in rabbit platelet-rich plasma at 25 ug/mL after 3 mins by turbidimetric method; format: functional, Oryctolagus cuniculus; design: scale not given: the % may be the effect or the level left
Method in brief: as §1, with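 “Washed rabbit platelets from EDTA-anticoagulated platelet-rich plasma, 4.5 × 10^8/ml in Tyrode's solution with 0.35% BSA. Preincubated” for “Preincubated”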

Platelet [9] = assay: Inhibition of collagen-induced platelet aggregation in rabbit platelet-rich plasma at 50 ug/mL after 3 mins by turbidimetric method; format: functional, Oryctolagus cuniculus; design: scale not given: the % may be the effect or the level left
Method in brief: (§3)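 Washed rabbit platelets from EDTA-anticoagulated platelet-rich plasma, 4.5 × 10^8/ml in Tyrode's solution with 0.35% BSA. Preincubated with compound or 0.5% DMSO (final) at 37° for 3 min, stirred at 1200 rpm. Arachidonic acid (100 µM) or collagen (10 µg/ml) then added. Turbidimetric read-out on a Lumi-aggregometer gives % aggregation as mean ± SEM.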

Platelet [10] = assay: Inhibition of arachidonic acid-induced platelet aggregation in rabbit platelet-rich plasma at 50 ug/mL after 3 mins by turbidimetric method; format: functional, Oryctolagus cuniculus; design: scale not given: the % may be the effect or the level left; method in brief: as §3
Platelet [11] = assay: Inhibition of collagen-induced platelet aggregation in rabbit platelet-rich plasma at 25 ug/mL after 3 mins by turbidimetric method; format: functional, Oryctolagus cuniculus; design: scale not given: the % may be the effect or the level left
Method in brief: as §1, with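 “Washed rabbit platelets from EDTA-anticoagulated platelet-rich plasma, 4.5 × 10^8/ml in Tyrode's solution with 0.35% BSA. Preincubated” for “Preincubated”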

Platelet [12] = assay: Inhibition of ADP-induced platelet aggregation in rabbit platelet-rich plasma at 25 ug/mL after 3 mins by turbidimetric method; format: functional, Oryctolagus cuniculus; design: scale not given: the % may be the effect or the level left
Method in brief: as §1, with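 “Washed rabbit platelets from EDTA-anticoagulated platelet-rich plasma, 4.5 × 10^8/ml in Tyrode's solution with 0.35% BSA. Preincubated” for “Preincubated”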

Platelet [13] = assay: Inhibition of platelet activity factor-induced platelet aggregation in rabbit platelet-rich plasma at 25 ug/mL after 3 mins by turbidimetric method; format: functional, Oryctolagus cuniculus; design: scale not given: the % may be the effect or the level left
Method in brief: as §1, with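 “Washed rabbit platelets from EDTA-anticoagulated platelet-rich plasma, 4.5 × 10^8/ml in Tyrode's solution with 0.35% BSA. Preincubated” for “Preincubated”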

Platelet [14] = assay: Inhibition of collagen-induced platelet aggregation in rabbit platelet-rich plasma after 3 mins by turbidimetric method; format: functional; conditions: Oryctolagus cuniculus
Platelet [15] = assay: Inhibition of platelet activity factor-induced platelet aggregation in rabbit platelet-rich plasma at 50 ug/mL after 3 mins by turbidimetric method; format: functional, Oryctolagus cuniculus; design: scale not given: the % may be the effect or the level left
Method in brief: as §1, with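 “Washed rabbit platelets from EDTA-anticoagulated platelet-rich plasma, 4.5 × 10^8/ml in Tyrode's solution with 0.35% BSA. Preincubated” for “Preincubated”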

Platelet [16] = assay: Inhibition of ADP-induced platelet aggregation in rabbit platelet-rich plasma at 50 ug/mL after 3 mins by turbidimetric method; format: functional, Oryctolagus cuniculus; design: scale not given: the % may be the effect or the level left
Method in brief: as §1, with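 “Washed rabbit platelets from EDTA-anticoagulated platelet-rich plasma, 4.5 × 10^8/ml in Tyrode's solution with 0.35% BSA. Preincubated” for “Preincubated”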

Aorta [17] = assay: Inhibition of norepinephrine-induced Wistar rat thoracic aorta tonic contraction at 10 ug/mL after 15 mins; format: functional; design: scale not given: the % may be the effect or the level left
Method in brief: (§4)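 Thoracic aorta rings (~5 mm) from Wistar rats of either sex (250–300 g) held in Krebs solution at 37° under 95% O2/5% CO2. Equilibrated 90 min at 1 g tension, then preincubated 15 min with compound or 0.1% DMSO. Contraction by norepinephrine (3 µM), phasic and tonic components, expressed as % of control contraction, mean ± SE, n = 3.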

Aorta [18] = assay: Inhibition of norepinephrine-induced Wistar rat thoracic aorta phasic contraction at 50 ug/mL after 15 mins; format: functional; design: scale not given: the % may be the effect or the level left; method in brief: as §4
Aorta [19] = assay: Inhibition of norepinephrine-induced Wistar rat thoracic aorta phasic contraction at 20 ug/mL after 15 mins; format: functional; design: scale not given: the % may be the effect or the level left; method in brief: as §4
Aorta [20] = assay: Inhibition of norepinephrine-induced Wistar rat thoracic aorta tonic contraction at 20 ug/mL after 15 mins; format: functional; design: scale not given: the % may be the effect or the level left; method in brief: as §4
Aorta [21] = assay: Inhibition of norepinephrine-induced Wistar rat thoracic aorta tonic contraction at 50 ug/mL after 15 mins; format: functional; design: scale not given: the % may be the effect or the level left; method in brief: as §4
Aorta [22] = assay: Inhibition of norepinephrine-induced Wistar rat thoracic aorta phasic contraction at 10 ug/mL after 15 mins; format: functional; design: scale not given: the % may be the effect or the level left; method in brief: as §4

| Structure (SMILES) | Activity (Platelet [1]) | Activity (Platelet [2]) | Activity (Platelet [3]) | Activity (Platelet [4]) | also measured |
| --- | --- | --- | --- | --- | --- |
| CC(=O)Oc1cc(OC(C)=O)c2c(=O)c(O[C@@H]3O[C@H](CO[C@@H]4O[C@@H](C)[C@H](OC(C)=O)[C@@H](OC(C)=O)[C@H]4OC(C)=O)[C@@H](OC(C)=O)[C@H](OC(C)=O)[C@H]3OC(C)=O)c(-c3ccc(OC(C)=O)c(OC(C)=O)c3)oc2c1 [RUTIN DECAACETATE] | 27.3% | 25.9% | 72.4% | 88.7% | – |
| O=c1c(O[C@@H]2O[C@H](CO)[C@H](O)[C@H](O)[C@H]2O)c(-c2ccc(O)c(O)c2)oc2cc(O)cc(O)c12 [HYPEROSIDE] | 87.3% | 92.2% | 71.4% | 93.8% | Contraction (% of control) (Aorta [5]): 98.8%; Contraction as % of control (Aorta [6]): 100%; Contraction as % of control (Aorta [7]): 120.9% |
| Cc1cc(O)c2c(c1)C(=O)c1cc(O)cc(O)c1C2=O [EMODIN] | 75.7% | 33.6% | 65.1% | 76.4% | Activity (Platelet [8]): 90.2%; Activity (Platelet [9]): 83.3%; Activity (Platelet [10]): 64.5% |
| C[C@@H]1O[C@@H](OC[C@H]2O[C@@H](Oc3c(-c4ccc(O)c(O)c4)oc4cc(O)cc(O)c4c3=O)[C@H](O)[C@@H](O)[C@@H]2O)[C@H](O)[C@H](O)[C@H]1O [RUTIN] | 87% | 93.5% | 75% | 91.1% | Contraction (% of control) (Aorta [5]): 120.6%; Contraction as % of control (Aorta [6]): 103.8%; Contraction as % of control (Aorta [7]): 112.9% |
| COc1ccc2c(c1)c(CC(=O)O)c(C)n2C(=O)c1ccc(Cl)cc1 [INDOMETHACIN] | 72.3% | 0% | 69.5% | 89.4% | – |
| COc1cc(O)c2c(c1)C(=O)c1cc(C)cc(O)c1C2=O [PHYSCION] | – | – | – | – | Activity (Platelet [8]): 89.6%; Activity (Platelet [11]): 86.8%; Activity (Platelet [12]): 78.9%; Activity (Platelet [13]): 80.7% |
| COc1cc(OC(C)=O)c2c(c1)C(=O)c1cc(C)cc(OC(C)=O)c1C2=O [PHYSCION DIACETATE] | – | – | – | – | Activity (Platelet [8]): 90.3%; Activity (Platelet [11]): 89.4%; Activity (Platelet [12]): 76.5%; Activity (Platelet [13]): 93.9% |
| COc1cc(OC(C)=O)c2c(=O)c(OC(C)=O)c(-c3ccc(OC(C)=O)c(OC)c3)oc2c1 [RHAMNAZIN TRIACETATE] | 14.3% | 10% | – | 84.5% | Activity (Platelet [14]): Dose-dependent effect |
| CC(=O)Oc1cc(OC(C)=O)c2c(=O)c(OC(C)=O)c(-c3ccc(OC(C)=O)c(OC(C)=O)c3)oc2c1 | 17.4% | 2.4% | – | 89.2% | – |
| CC(=O)Oc1cc(OC(C)=O)c2c(=O)c(OC(C)=O)c(-c3ccc(O[C@@H]4O[C@H](CO[C@@H]5O[C@@H](C)[C@H](OC(C)=O)[C@@H](OC(C)=O)[C@H]5O[C@@H]5O[C@@H](C)[C@H](OC(C)=O)[C@@H](OC(C)=O)[C@H]5OC(C)=O)[C@H](OC(C)=O)[C@H](OC(C)=O)[C@H]4OC(C)=O)cc3)oc2c1 [RHAMNUSTRIOSIDE UNDECAAACETATE] | 86.5% | 88.5% | – | 89.9% | – |
| Cc1cc(O)c2c(c1)C(=O)c1cccc(O)c1C2=O [CHRYSOPHANOL] | – | – | – | – | Activity (Platelet [9]): 85.4%; Activity (Platelet [10]): 90.6%; Activity (Platelet [15]): 88.3%; Activity (Platelet [16]): 82.6% |
| O=c1c(O[C@@H]2O[C@H](CO[C@@H]3OC[C@H](O)[C@H](O)[C@H]3O)[C@H](O)[C@H](O)[C@H]2O)c(-c2ccc(O)c(O)c2)oc2cc(O)cc(O)c12 | – | – | – | – | Contraction (% of control) (Aorta [5]): 108.4%; Contraction as % of control (Aorta [6]): 100%; Contraction as % of control (Aorta [7]): 100% |
| O=c1c(O)c(-c2ccc(O)c(O)c2)oc2cc(O)cc(O)c12 [QUERCETIN] | – | – | – | – | Activity (Aorta [17]): 101.9%; Contraction (% of control) (Aorta [5]): 0%; Activity (Aorta [18]): 15%; Contraction as % of control (Aorta [6]): 27%; Activity (Aorta [19]): 44.9%; Contraction as % of control (Aorta [7]): 13.9%; Activity (Aorta [20]): 29.1%; Activity (Aorta [21]): 0%; Activity (Aorta [22]): 105% |
| CC(=O)Oc1cc(OC(C)=O)c2c(c1)C(=O)c1cc(C)cc(OC(C)=O)c1C2=O [EMODIN TRIACETATE] | 89.6% | 82.5% | 72.2% | 84.5% | – |
| COc1cc(OC(C)=O)c2c(=O)c(OC(C)=O)c(-c3ccc(OC(C)=O)c(OC(C)=O)c3)oc2c1 [RHAMNETIN TETRAACETATE] | 0% | 2.6% | – | 0% | Activity (Platelet [14]): Dose-dependent effect |
| COc1cc(OC(C)=O)c2c(=O)c(O[C@@H]3O[C@H](CO[C@@H]4O[C@@H](C)[C@H](O[C@@H]5O[C@@H](C)[C@H](OC(C)=O)[C@@H](OC(C)=O)[C@H]5OC(C)=O)[C@@H](OC(C)=O)[C@H]4OC(C)=O)[C@H](OC(C)=O)[C@H](OC(C)=O)[C@H]3OC(C)=O)c(-c3ccc(OC(C)=O)c(OC)c3)oc2c1 | 87.8% | 88.8% | – | 90.8% | – |
| CC(=O)Oc1cc(OC(C)=O)c2c(=O)c(O[C@@H]3O[C@H](CO[C@@H]4OC[C@H](OC(C)=O)[C@H](OC(C)=O)[C@H]4OC(C)=O)[C@H](OC(C)=O)[C@H](OC(C)=O)[C@H]3OC(C)=O)c(-c3ccc(OC(C)=O)c(OC(C)=O)c3)oc2c1 | 38.5% | 78.3% | – | 87.7% | – |
